The values that follow come from ChEMBL document CHEMBL4118097, “Selective Inhibitors of Dual Leucine Zipper Kinase (DLK, MAP3K12) with Activity in a Model of Alzheimer's Disease” (J Med Chem, 2017).

For test [1], the target named is Dual specificity tyrosine-phosphorylation-regulated kinase 4 (Homo sapiens) (UniProt Q9NR20). Nature of the test: Inhibition of full length recombinant GST-tagged human DYRK4 expressed in baculovirus expression system at 1 uM by FRET assay relative to control.
In test [2] the target is Macrophage colony-stimulating factor 1 receptor (Homo sapiens, UniProt P07333). Nature of the test: Inhibition of recombinant His-tagged human CSF1R cytoplasmic domain (538 to 910 residues) expressed in baculovirus expression system at 1 uM by FRET assay relative to control. In a few lines:
(§1)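 Single-point screen at 1 μM compound in a 220-kinase panel run by Life Technologies (SelectScreen). Z′-LYTE format: phosphorylation of a labeled peptide substrate read by FRET. Values are reported as percent inhibition.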

The target in test [3] is T1, Mitogen-activated protein kinase kinase kinase 12 (Homo sapiens, UniProt Q12852).
T1 sequence (Q12852 whole entry): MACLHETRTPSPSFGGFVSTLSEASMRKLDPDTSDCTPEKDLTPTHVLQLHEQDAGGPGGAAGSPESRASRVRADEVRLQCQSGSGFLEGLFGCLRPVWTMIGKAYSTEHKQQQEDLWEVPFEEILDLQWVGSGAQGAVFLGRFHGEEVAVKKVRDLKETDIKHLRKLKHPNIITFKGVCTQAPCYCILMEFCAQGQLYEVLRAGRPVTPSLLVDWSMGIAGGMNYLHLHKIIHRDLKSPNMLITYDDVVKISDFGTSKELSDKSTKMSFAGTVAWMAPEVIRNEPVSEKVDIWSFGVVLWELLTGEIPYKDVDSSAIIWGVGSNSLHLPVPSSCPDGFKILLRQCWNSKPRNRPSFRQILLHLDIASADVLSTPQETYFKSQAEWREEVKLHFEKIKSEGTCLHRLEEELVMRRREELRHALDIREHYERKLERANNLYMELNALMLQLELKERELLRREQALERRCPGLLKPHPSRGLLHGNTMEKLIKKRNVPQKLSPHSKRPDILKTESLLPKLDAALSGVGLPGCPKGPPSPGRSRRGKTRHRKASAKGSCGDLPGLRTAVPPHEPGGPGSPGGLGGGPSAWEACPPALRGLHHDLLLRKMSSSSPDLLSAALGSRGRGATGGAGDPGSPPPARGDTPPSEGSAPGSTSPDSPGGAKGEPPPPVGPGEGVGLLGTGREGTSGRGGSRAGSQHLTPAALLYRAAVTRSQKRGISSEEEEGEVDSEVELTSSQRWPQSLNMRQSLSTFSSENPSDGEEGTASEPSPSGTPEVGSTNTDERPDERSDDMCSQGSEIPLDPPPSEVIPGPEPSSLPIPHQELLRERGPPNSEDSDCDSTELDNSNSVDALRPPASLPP
Nature of the test: Binding affinity to N-terminally GST-tagged wild type human DLK (1 to 520 residues) expressed in sf21 insect cells using N-terminally His-tagged MKK4 K131M as substrate after 60 mins in presence of ATP by TR-FRET assay.

Test [4] concerns the target D(2) dopamine receptor (Homo sapiens) (UniProt P14416). Nature of the test: Binding affinity to recombinant human D2 short dopamine receptor at 10 uM relative to control. In a few lines: (§2)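 Broad radioligand-binding and enzyme screening panel covering 42 targets (biogenic amine and neuropeptide receptors, ion channels, neurotransmitter transporters, acetylcholinesterase). Single test concentration of 10 μM. Results expressed as binding relative to control, with a hit defined as >50% of control.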

Test [5] addresses Muscarinic acetylcholine receptor M3 (Homo sapiens) (UniProt P20309). As to the kind of experiment: Binding affinity to recombinant human M3 acetylcholine receptor at 10 uM relative to control. In a few lines:
as §2

Test [6] is filed under the species Homo sapiens. As to the kind of experiment: Binding affinity to sodium channel site 2 (unknown origin) receptor at 10 uM relative to control. In a few lines: as §2
For test [7], the target named is Fibroblast growth factor receptor 3 (Homo sapiens) (UniProt P22607). As to the kind of experiment: Inhibition of recombinant His-tagged FGFR3 human cytoplasmic domain expressed in baculovirus expression system at 1 uM by FRET assay relative to control. In a few lines: as §1
Test [8] has as its target Serine/threonine-protein kinase 24 (Homo sapiens) (UniProt Q9Y6E0). As to the kind of experiment: Inhibition of recombinant full length GST-tagged human MST3 expressed in baculovirus at 1 uM by FRET assay relative to control. A digest of the protocol:
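Single-concentration screen at 1 μM in Life Technologies SelectScreen, across a 220-kinase panel. Z′-LYTE format measures phosphorylation of a labeled peptide by FRET. Results are reported as percent inhibition.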

Test [9] deals with Mitogen-activated protein kinase kinase kinase 12 (Mus musculus) (UniProt Q60700). As to the kind of experiment: Inhibition of DLK in CD-1 mouse DRG neuron assessed as axonal protection pre-incubated for 2 hrs before NGF deprivation for 16 to 20 hrs by Campenot chamber based fluorescence assay. In a few lines:
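High-content imaging assay of axon degeneration, with automated quantification of axons. Protection is expressed relative to a positive control in which degeneration was not induced. EC50 was taken from dose-response curves, each point being the average of three independent assays ± SD.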

In test [10] the target is Calcium/calmodulin-dependent protein kinase type II subunit alpha (Homo sapiens) (UniProt Q9UQM7). As to the kind of experiment: Inhibition of CamK2alpha (unknown origin) at 1 uM by FRET assay relative to control.
The target in test [11] is Opioid receptors; mu/kappa/delta (Homo sapiens) (UniProt P41145+P41143+P35372). Nature of the test: Binding affinity to opiod receptor (unknown origin) receptor at 10 uM relative to control. The class given is protein assay. In a few lines: as §2
The target in test [12] is Muscle, skeletal receptor tyrosine-protein kinase (Homo sapiens) (UniProt O15146). As to the kind of experiment: Inhibition of recombinant GST-tagged human MUSK cytoplasmic domain expressed in baculovirus expression system at 1 uM by FRET assay relative to control. A digest of the protocol:
as §1

The target of test [13] is Dual specificity protein kinase TTK (Homo sapiens) (UniProt P33981). Nature of the test: Inhibition of recombinant full length GST-tagged human TTK expressed in baculovirus expression system at 1 uM by FRET assay relative to control.
Test [14] has as its target D(1A) dopamine receptor (Homo sapiens) (UniProt P21728). As to the kind of experiment: Binding affinity to recombinant full length human D1 dopamine receptor at 10 uM relative to control. A digest of the protocol: as §2
Test [15] deals with Sodium-dependent serotonin transporter (Homo sapiens) (UniProt P31645). Nature of the test: Binding affinity to 5HT transporter (unknown origin) at 10 uM relative to control. In a few lines:
as §2

For test [16], the target named is Ephrin type-B receptor 1 (Homo sapiens) (UniProt P54762). As to the kind of experiment: Inhibition of recombinant GST-tagged human EphB1 cytoplasmic domain expressed in baculovirus expression system at 1 uM by FRET assay relative to control. A digest of the protocol:
as §1

Test [17] has as its target 5-hydroxytryptamine receptor 4 (Homo sapiens) (UniProt Q13639). As to the kind of experiment: Binding affinity to 5HT4e receptor (unknown origin) receptor at 10 uM relative to control. A digest of the protocol: as §2
Test [18] has as its target Mitogen-activated protein kinase kinase kinase 9 (Homo sapiens, UniProt P80192). As to the kind of experiment: Inhibition of recombinant human GST-tagged MLK1 expressed in baculovirus expression system by FRET assay.
Test [19] deals with Mitogen-activated protein kinase 9 (Homo sapiens, UniProt P45984). As to the kind of experiment: Inhibition of recombinant full length His-tagged human JNK2 ([…]) expressed in baculovirus expression system at 1 uM by FRET assay relative to control.
Test [20] concerns the target Serine/threonine-protein kinase PLK3 (Homo sapiens) (UniProt Q9H4B4). Nature of the test: Inhibition of GST-tagged human PLK3 catalytic domain expressed in baculovirus expression system at 1 uM by FRET assay relative to control.

Chain of Muscle, skeletal receptor tyrosine-protein kinase (Homo sapiens) (O15146 whole entry, the tested form may be a part): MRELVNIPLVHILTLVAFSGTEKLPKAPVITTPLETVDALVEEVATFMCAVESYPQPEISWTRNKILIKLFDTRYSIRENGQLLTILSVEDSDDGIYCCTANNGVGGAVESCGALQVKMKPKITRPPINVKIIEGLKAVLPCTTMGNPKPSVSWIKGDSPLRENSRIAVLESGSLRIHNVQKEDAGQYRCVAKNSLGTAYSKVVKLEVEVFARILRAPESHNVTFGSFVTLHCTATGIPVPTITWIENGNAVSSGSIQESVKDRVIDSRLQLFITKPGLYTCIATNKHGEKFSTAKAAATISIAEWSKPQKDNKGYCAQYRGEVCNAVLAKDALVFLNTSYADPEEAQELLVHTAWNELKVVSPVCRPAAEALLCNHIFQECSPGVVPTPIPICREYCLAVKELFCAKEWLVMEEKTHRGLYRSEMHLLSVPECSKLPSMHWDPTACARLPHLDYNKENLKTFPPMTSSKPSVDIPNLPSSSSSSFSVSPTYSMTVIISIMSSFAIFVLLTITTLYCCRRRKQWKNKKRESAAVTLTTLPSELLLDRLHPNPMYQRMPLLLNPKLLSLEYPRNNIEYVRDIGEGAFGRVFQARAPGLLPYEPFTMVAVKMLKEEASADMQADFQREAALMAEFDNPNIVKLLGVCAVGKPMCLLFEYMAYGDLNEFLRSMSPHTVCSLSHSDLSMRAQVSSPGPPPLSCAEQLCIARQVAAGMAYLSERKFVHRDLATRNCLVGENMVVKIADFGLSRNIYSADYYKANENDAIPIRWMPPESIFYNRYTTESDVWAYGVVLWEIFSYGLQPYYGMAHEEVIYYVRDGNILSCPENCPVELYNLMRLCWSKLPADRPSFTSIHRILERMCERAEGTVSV
Chain of Serine/threonine-protein kinase 24 (Homo sapiens) (Q9Y6E0 whole entry, looked up): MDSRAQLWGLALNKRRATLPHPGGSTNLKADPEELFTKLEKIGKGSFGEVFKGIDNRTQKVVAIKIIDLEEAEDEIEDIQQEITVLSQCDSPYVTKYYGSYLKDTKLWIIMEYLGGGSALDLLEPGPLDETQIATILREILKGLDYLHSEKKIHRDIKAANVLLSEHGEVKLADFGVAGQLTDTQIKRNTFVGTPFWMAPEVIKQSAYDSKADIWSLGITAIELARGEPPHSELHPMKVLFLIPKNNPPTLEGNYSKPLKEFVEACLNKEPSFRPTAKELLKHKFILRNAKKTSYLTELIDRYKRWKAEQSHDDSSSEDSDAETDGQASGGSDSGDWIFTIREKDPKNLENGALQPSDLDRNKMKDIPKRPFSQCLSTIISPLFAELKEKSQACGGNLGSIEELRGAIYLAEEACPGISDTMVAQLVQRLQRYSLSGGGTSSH
Chain of D(1A) dopamine receptor (Homo sapiens) (P21728 whole entry): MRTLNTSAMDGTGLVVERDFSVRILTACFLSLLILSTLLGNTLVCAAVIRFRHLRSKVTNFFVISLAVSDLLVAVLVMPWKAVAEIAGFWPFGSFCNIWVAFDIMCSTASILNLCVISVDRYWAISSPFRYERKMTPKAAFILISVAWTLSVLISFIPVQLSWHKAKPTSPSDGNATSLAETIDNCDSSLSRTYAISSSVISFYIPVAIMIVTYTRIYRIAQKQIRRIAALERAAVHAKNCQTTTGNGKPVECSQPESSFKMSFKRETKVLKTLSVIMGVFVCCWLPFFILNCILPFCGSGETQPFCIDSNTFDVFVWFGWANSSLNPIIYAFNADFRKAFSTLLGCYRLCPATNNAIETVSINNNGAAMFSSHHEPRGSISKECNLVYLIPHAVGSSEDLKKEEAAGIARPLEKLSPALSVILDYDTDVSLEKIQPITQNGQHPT
Chain of 5-hydroxytryptamine receptor 4 (Homo sapiens) (Q13639 whole entry): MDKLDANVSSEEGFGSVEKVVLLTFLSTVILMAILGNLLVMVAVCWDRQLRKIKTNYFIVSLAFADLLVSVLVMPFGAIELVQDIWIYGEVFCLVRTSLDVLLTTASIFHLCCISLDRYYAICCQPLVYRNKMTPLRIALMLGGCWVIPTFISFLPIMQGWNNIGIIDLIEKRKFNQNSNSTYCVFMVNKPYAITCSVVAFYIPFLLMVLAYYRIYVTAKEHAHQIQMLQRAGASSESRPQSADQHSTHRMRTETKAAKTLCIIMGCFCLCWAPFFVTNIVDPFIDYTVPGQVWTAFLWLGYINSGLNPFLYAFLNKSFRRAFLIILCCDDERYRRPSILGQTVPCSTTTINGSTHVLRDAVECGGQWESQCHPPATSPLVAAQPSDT
Chain of Serine/threonine-protein kinase PLK3 (Homo sapiens) (Q9H4B4 whole entry, looked up, the tested form may be a part): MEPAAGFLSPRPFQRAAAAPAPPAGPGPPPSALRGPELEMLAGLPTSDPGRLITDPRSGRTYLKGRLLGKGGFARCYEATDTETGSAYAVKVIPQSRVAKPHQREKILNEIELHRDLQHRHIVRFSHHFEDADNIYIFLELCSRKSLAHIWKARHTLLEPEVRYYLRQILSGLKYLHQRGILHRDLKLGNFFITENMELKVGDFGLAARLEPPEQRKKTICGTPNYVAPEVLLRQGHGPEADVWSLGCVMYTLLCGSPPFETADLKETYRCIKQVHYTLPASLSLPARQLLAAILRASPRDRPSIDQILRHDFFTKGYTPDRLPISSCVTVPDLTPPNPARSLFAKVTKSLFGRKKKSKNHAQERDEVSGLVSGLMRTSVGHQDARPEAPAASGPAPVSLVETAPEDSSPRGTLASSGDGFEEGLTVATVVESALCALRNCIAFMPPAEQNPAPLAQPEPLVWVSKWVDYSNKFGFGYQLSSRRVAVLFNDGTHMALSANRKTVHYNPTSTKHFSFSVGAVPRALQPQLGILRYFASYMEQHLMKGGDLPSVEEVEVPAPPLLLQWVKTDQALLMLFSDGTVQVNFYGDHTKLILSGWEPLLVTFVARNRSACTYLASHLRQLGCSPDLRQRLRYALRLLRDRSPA
Chain of Dual specificity tyrosine-phosphorylation-regulated kinase 4 (Homo sapiens) (Q9NR20 whole entry, the tested form may be a part): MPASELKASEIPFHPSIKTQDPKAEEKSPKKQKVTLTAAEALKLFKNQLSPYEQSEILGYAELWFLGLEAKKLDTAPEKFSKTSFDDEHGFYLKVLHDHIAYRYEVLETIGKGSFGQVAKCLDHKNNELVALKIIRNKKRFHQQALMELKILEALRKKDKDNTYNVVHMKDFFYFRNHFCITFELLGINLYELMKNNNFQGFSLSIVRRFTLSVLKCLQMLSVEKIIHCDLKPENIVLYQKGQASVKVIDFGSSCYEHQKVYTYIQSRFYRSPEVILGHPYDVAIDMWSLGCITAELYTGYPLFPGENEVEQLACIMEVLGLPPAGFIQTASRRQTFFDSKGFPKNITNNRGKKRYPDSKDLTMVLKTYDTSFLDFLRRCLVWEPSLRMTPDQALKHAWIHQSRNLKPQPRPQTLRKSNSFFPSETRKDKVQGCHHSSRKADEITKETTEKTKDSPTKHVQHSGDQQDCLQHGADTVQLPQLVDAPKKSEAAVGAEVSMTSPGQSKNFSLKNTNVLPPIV
Chain of D(2) dopamine receptor (Homo sapiens) (P14416 whole entry): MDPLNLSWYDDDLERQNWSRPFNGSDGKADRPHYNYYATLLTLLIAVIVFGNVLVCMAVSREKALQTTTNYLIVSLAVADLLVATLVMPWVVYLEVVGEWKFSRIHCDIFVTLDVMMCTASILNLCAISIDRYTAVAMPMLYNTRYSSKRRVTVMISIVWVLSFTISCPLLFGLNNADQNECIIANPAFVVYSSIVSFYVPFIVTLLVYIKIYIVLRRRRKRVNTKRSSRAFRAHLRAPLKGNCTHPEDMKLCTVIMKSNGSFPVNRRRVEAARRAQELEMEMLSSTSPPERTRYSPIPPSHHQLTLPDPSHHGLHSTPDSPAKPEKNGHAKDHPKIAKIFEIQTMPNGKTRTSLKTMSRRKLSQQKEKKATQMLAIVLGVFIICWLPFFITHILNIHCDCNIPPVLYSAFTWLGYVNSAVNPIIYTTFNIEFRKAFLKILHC
Chain of Mitogen-activated protein kinase kinase kinase 9 (P80192 whole entry): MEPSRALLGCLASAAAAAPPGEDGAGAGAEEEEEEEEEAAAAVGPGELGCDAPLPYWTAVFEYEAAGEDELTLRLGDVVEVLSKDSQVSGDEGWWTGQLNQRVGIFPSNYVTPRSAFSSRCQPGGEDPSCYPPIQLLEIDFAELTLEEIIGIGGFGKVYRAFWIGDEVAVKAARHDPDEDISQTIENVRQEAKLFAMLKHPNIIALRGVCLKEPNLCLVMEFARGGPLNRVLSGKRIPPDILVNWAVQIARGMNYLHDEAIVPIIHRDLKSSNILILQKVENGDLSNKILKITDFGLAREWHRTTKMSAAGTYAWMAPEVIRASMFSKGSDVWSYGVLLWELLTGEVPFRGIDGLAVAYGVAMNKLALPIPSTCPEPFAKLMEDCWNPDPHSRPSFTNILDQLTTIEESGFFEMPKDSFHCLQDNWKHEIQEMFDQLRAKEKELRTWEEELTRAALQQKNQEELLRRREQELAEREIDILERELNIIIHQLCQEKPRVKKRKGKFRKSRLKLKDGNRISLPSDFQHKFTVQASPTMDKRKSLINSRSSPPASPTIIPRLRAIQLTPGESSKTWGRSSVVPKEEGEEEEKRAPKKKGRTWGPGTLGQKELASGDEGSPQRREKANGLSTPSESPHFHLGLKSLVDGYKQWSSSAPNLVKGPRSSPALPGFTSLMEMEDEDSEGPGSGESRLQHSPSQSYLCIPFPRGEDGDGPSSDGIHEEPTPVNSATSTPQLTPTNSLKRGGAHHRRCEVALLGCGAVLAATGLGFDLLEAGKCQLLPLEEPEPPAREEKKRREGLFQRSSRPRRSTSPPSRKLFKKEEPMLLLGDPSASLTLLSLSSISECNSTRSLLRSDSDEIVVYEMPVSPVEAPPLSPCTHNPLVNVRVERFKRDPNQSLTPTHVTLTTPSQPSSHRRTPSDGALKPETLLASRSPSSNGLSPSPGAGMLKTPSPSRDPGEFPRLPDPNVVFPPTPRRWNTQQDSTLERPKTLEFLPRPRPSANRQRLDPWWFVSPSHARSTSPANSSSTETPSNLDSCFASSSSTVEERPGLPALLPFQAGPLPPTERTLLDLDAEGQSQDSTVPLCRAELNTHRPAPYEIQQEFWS

With `CC(C)n1nc(-c2cnc(N)c(OC(F)(F)F)c2)cc1[C@H]1[C@@H]2CN(C3COC3)C[C@@H]21`, the inhibition in [1] was -1.4%; in test [2], 46.3%; in test [7] it was -1.8%; in test [8], -9.5%; in test [10] it was 2.4%; in test [12], 4%. Besides, the inhibition in test [13] was 14.2%; in [16], 10.1%; in test [19] it was 4.4%; in test [20], -3.8%. Moreover, the inhibitory constant (Ki) in [3] was determined as 3 nM. In addition, the Activity in test [4] is above 50%; in test [5] it was above 50%; in test [6] it was above 50%; in test [9], “Dose-dependent effect”; in test [11], above 50%; in test [14], above 50%. In addition, the Activity in test [15] and in test [17] was above 50% each time. The half-inhibitory concentration (IC50) in test [18] is 5920 nM.

As to `Nc1ncc(-c2cc([C@H]3[C@@H]4CN(C5COC5)C[C@@H]43)n(CC3CC3)n2)cc1C(F)(F)F`, the inhibition was -1.6% in [1]; 54.1% in test [2]; -9.3% in test [7]; -7.7% in test [8]; 0.6% in test [10]; 27.8% in test [12]. Also, the inhibition in test [13] was 11.2%; in test [16], 5.9%; in [19] it was 0.6%; in test [20], 0.6%. Moreover, in test [3], the inhibitory constant (Ki) was found to be 4 nM. In addition, the Activity was above 50% in [4]; above 50% in test [5]; above 50% in test [6]; “Dose-dependent effect” in test [9]; above 50% in test [11]; above 50% in test [14]. Further, the Activity in test [15] and in test [17] was above 50% throughout. Further, the half-inhibitory concentration (IC50) in test [18] was determined as 3500 nM.
